Blank lines part the entries; values can stand above or below the compound they belong to.
Columns and labels:
Endothelin-1 receptor [1] = target: T1, Endothelin-1 receptor (Rattus norvegicus, UniProt P26684); assay: Binding affinity for endothelin A receptor by measuring its ability to displace [125I]ET1 from prolactin secreting rat pituitary cells(MMQ); assay type: cell-based, Pituitary gland cell
T1 sequence (P26684 whole entry): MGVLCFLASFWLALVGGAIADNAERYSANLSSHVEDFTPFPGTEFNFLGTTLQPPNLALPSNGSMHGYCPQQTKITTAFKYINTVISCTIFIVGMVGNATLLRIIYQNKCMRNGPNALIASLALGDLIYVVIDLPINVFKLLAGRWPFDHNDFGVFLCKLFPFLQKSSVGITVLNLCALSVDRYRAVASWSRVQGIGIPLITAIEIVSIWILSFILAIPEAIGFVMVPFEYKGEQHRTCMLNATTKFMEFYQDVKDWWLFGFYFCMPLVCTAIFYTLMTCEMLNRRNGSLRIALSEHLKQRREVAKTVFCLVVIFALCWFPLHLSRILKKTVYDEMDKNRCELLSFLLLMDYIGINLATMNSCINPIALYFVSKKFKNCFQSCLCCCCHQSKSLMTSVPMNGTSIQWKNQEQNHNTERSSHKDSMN

[2] = target: T2, Endothelin receptor type B (Homo sapiens, UniProt P24530); assay: Tested for binding affinity for human Endothelin B receptor by measuring its ability to displace [125I]ET-3 from chinese hamster ovary cells(CHO); assay type: cell-based
T2 sequence (P24530 whole entry): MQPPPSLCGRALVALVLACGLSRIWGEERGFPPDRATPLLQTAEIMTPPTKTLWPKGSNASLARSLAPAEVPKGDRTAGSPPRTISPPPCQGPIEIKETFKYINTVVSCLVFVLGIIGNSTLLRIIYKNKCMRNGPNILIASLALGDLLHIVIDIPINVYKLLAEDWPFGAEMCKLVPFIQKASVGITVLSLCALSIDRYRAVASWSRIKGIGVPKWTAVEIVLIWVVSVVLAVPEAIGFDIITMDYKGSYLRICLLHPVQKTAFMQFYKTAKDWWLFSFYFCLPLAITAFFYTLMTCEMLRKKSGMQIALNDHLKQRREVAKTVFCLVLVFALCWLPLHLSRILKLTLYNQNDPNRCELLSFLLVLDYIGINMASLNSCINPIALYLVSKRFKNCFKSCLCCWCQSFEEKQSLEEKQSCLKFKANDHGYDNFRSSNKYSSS

Endothelin-1 receptor [3] = target: T3, Endothelin-1 receptor (Homo sapiens, UniProt P25101); assay: Tested for binding affinity for human Endothelin A receptor by measuring its ability to displace [125I]ET1 from chinese hamster ovary cells(CHO); assay type: cell-based
T3 sequence (P25101 whole entry): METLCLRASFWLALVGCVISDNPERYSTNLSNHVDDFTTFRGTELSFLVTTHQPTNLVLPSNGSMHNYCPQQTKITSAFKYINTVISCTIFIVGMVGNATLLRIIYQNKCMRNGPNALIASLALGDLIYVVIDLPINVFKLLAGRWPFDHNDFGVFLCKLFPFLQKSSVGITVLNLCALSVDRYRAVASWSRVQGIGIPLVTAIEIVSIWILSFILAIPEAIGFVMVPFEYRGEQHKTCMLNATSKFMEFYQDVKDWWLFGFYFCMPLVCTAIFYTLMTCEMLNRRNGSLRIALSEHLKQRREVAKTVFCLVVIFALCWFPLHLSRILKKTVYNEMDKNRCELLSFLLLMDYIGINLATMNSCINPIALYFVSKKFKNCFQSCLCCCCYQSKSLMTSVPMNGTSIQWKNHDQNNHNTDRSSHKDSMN

[4] = Pharmacokinetic profile-half life was evaluated in rats upon oral administration; assay type: ADME, organism-based; settings: rat, in vivo
In short: (§1)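 Male Sprague-Dawley rats, n = 4 per group, 10 mg/kg iv (jugular slow bolus) or oral gavage, 10 mg/mL in ethanol–propylene glycol–D5W (20:30:50) with 1 equiv NaOH. Tail-vein plasma taken 0.1 (iv only) to 12 h, assayed by HPLC after extraction. AUC by trapezoidal rule extrapolated to infinity; T1/2 from terminal rate constant; F as oral/iv AUC.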

[5] = Bioavailability in rat; assay type: ADME, organism-based; settings: in vivo; in short: as §1
[6] = Pharmacokinetic profile Cmax was evaluated in rats; assay type: ADME, organism-based; settings: rat, in vivo; in short: as §1
[7] = Pharmacokinetic profile-half life was evaluated in rats upon intravenous administration; assay type: ADME, organism-based; settings: rat, in vivo; in short: as §1
[8] = Pharmacokinetic profile AUC was evaluated in rats; assay type: ADME, organism-based; set-up: concentration or dose not given beside the values; settings: rat, in vivo; in short: as §1
Endothelin-1 receptor [9] = target: T3, Endothelin-1 receptor; assay: Tested for binding affinity for human Endothelin A receptor by measuring its ability to displace [125I]-ET-1 from chinese hamster ovary cells(CHO); assay type: cell-based
[10] = target: T2, Endothelin receptor type B; assay: Tested for binding affinity for human Endothelin B receptor by measuring its ability to displace [125I]-ET-3 from chinese hamster ovary cells(CHO); assay type: cell-based

SMILES: C=C(C)CCC[C@H]1[C@H](C(=O)O)[C@@H](c2ccc3c(c2)OCO3)CN1CC(=O)N(CCCC)CCCC
IC50 (Endothelin-1 receptor [1]): 5.2 nM

SMILES: CCCCN(CCCC)C(=O)CN1C[C@H](c2ccc3c(c2)OCO3)[C@@H](C(=O)O)[C@@H]1CCC1CCCO1 (stereo partly specified)
IC50 (Endothelin-1 receptor [1]): 12 nM

SMILES: CCCCN(CCCC)C(=O)CN1C[C@H](c2ccc3c(c2)OCO3)[C@@H](C(=O)O)[C@@H]1CCCC1OCCO1
IC50 (Endothelin-1 receptor [1]): 7 nM

SMILES: CCCCN(CCCC)C(=O)CN1C[C@H](c2ccc3c(c2)OCO3)[C@@H](C(=O)O)[C@@H]1CCC(C)CC (stereo partly specified)
IC50 (Endothelin-1 receptor [1]): 16 nM

SMILES: C/C=C\C(C)(C)C[C@H]1[C@H](C(=O)O)[C@@H](c2ccc3c(c2)OCO3)CN1CC(=O)N(CCCC)CCCC
half-life [4]: 3.58 h | bioavailability [5]: 32.2% | IC50 [2]: 92700 nM | Cmax [6]: 1490 ng/mL | half-life [7]: 1.6 h | AUC [8]: 2620 ng·h/mL | IC50 (Endothelin-1 receptor [3]): 1 nM

SMILES: Cc1cc2c(cc1CC(=O)c1ccsc1S(=O)(=O)Nc1onc(C)c1Cl)OCO2
Ki (Endothelin-1 receptor [9]): 0.43 nM | bioavailability [5]: 60% | Ki [10]: > 4300 nM | half-life [7]: 6.7 h

SMILES: CCCOc1ccc2c(c1)[C@@H](c1ccc(OC)cc1OCCO)[C@H](C(=O)O)[C@H]2c1ccc2c(c1)OCO2
bioavailability [5]: 66% | half-life [7]: 3.3 h

SMILES: Cc1noc(NS(=O)(=O)c2cccc3c(N(C)C)cccc23)c1C [BMS-182874]
Ki [10]: > 50000 nM

SMILES: COc1ccccc1Oc1c(NS(=O)(=O)c2ccc(C)cn2)nc(-c2ccnc(-c3nnn[nH]3)c2)nc1OCCO [CLAZOSENTAN]
Ki (Endothelin-1 receptor [9]): 0.13 nM | Ki [10]: 175 nM | half-life [7]: 0.8 h

SMILES: COc1ccc(C(=O)/C(Cc2cc(OC)c(OC)c(OC)c2)=C(\C(=O)[O-])c2ccc3c(c2)OCO3)cc1.[Na+] [PD-156707 SODIUM]
bioavailability [5]: 41% | Ki [10]: 139 nM | half-life [7]: 1 h

The remaining lines, values ahead:

IC50 (Endothelin-1 receptor [1]): 0.51 nM | IC50 [2]: 42000 nM | IC50 (Endothelin-1 receptor [3]): 1.06 nM
SMILES: CCCCN(CCCC)C(=O)CN1C[C@H](c2ccc3c(c2)OCO3)[C@@H](C(=O)O)[C@@H]1CCn1cccn1

IC50 (Endothelin-1 receptor [1]): 2.5 nM
SMILES: CCCCN(CCCC)C(=O)CN1C[C@H](c2ccc3c(c2)OCO3)[C@@H](C(=O)O)[C@@H]1CCCC(C)C

IC50 (Endothelin-1 receptor [1]): 2.4 nM
SMILES: CCCCN(CCCC)C(=O)CN1C[C@H](c2ccc3c(c2)OCO3)[C@@H](C(=O)O)[C@@H]1CCc1ncco1

IC50 (Endothelin-1 receptor [1]): 5 nM
SMILES: CCCCN(CCCC)C(=O)CN1C[C@H](c2ccc3c(c2)OCO3)[C@@H](C(=O)O)[C@@H]1CCN1C(=O)CCC1=O

IC50 (Endothelin-1 receptor [1]): 0.64 nM
SMILES: CCCCN(CCCC)C(=O)CN1C[C@H](c2ccc3c(c2)OCO3)[C@@H](C(=O)O)[C@@H]1CCC=C1CC1

IC50 (Endothelin-1 receptor [1]): 2.3 nM
SMILES: CCCCN(CCCC)C(=O)CN1C[C@H](c2ccc3c(c2)OCO3)[C@@H](C(=O)O)[C@@H]1CCC1OCCO1

IC50 (Endothelin-1 receptor [1]): 2.7 nM
SMILES: CCCCN(CCCC)C(=O)CN1C[C@H](c2ccc3c(c2)OCO3)[C@@H](C(=O)O)[C@@H]1CC(C)(C)C=C(C)C

IC50 (Endothelin-1 receptor [1]): 2.2 nM
SMILES: CCCCN(CCCC)C(=O)CN1C[C@H](c2ccc3c(c2)OCO3)[C@@H](C(=O)O)[C@@H]1CCc1ccoc1

IC50 (Endothelin-1 receptor [1]): 0.78 nM
SMILES: C/C=C\CC[C@H]1[C@H](C(=O)O)[C@@H](c2ccc3c(c2)OCO3)CN1CC(=O)N(CCCC)CCCC

IC50 (Endothelin-1 receptor [1]): 0.86 nM
SMILES: CCCCN(CCCC)C(=O)CN1C[C@H](c2ccc3c(c2)OCO3)[C@@H](C(=O)O)[C@@H]1CC/C=C(/C)CC

IC50 (Endothelin-1 receptor [1]): 4.5 nM
SMILES: CCCCN(CCCC)C(=O)CN1C[C@H](c2ccc3c(c2)OCO3)[C@@H](C(=O)O)[C@@H]1CCC1SCCS1

half-life [4]: 3.85 h | IC50 (Endothelin-1 receptor [1]): 1.3 nM | bioavailability [5]: 76.8% | IC50 [2]: 2800 nM | Cmax [6]: 1480 ng/mL | half-life [7]: 2.45 h | AUC [8]: 7060 ng·h/mL | IC50 (Endothelin-1 receptor [3]): 0.29 nM
SMILES: CCCCN(CCCC)C(=O)CN1C[C@H](c2ccc3c(c2)OCO3)[C@@H](C(=O)O)[C@@H]1CC(C)(C)CCC

half-life [4]: 2.5 h | IC50 (Endothelin-1 receptor [1]): 0.56 nM | bioavailability [5]: 47.7% | Cmax [6]: 1690 ng/mL | half-life [7]: 1.6 h | AUC [8]: 3270 ng·h/mL
SMILES: CCCCN(CCCC)C(=O)CN1C[C@H](c2cc(OC)c3c(c2)OCO3)[C@@H](C(=O)O)[C@@H]1CC(C)(C)CCC [ABT-546]
